Experimental findings from ChEMBL document CHEMBL2424641, “Synthesis and evaluation of novel radioligands for positron emission tomography imaging of the orexin-2 receptor” (J Med Chem, 2013) are described below.

By Ki is commonly meant a dissociation constant, usually derived from enzyme kinetics or from competition with a known ligand. Broadly, the logD is lipophilicity at a set pH, counting ionised and neutral species. A low value points to lower lipophilicity.

In one data set the test system is LLC-PK1. Briefly: Flux ratio of permeability from apical to basolateral to basolateral to apical side in pig LLC-PK1 cells after 2 hrs. It counts as ADME, cell-based, Sus scrofa. As to conditions: llc-pk1, 2 h. In short, it runs like this:
(§1)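 LLC-PK1 and LLC-MDR1 monolayers, 5 days post-seeding, preincubated 2 h at 37 °C in HBSS/10 mM HEPES. Compound added apically or basally, 2 h at 37 °C; opposite side assayed by LC-MS. Papp = Q/t/C0/A; FR = Papp(b→a)/Papp(a→b); corrected FR = FR(LLC-MDR1)/FR(LLC-PK1).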

For a further data set, the target named is T1, Orexin receptor type 2 (Homo sapiens, UniProt O43614).
T1 sequence (O43614 whole entry): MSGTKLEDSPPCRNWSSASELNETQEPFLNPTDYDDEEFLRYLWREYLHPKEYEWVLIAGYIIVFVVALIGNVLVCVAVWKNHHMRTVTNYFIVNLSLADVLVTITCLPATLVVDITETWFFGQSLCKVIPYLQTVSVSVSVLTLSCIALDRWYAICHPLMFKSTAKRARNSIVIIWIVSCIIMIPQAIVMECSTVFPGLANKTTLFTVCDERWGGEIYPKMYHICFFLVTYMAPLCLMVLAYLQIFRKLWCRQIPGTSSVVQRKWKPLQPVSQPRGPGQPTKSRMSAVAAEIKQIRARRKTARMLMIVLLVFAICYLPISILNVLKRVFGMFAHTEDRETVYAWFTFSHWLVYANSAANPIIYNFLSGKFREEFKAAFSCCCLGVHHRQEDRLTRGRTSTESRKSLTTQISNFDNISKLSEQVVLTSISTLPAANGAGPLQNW
Description: Displacement of [125I]-orexin-A from human OX2 receptor expressed in CHO cells after 30 mins by liquid scintillation counting analysis. The data set is classed as cell-based. In short, it runs like this:
(§2)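 CHO membranes expressing human OX1R or OX2R (5 μg protein) incubated 30 min at rt with compound and [125I]-orexin A (2 nM stock) in HEPES buffer pH 7.5 with MgCl2, CaCl2, BSA. Nonspecific binding with 10 μM orexin A. Wells washed with HEPES/525 mM NaCl and DPM counted. % inhibition from test, control and nonspecific counts; mean of three wells.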
On the technique in general: Displacement assays read how much labelled ligand stays bound in the presence of the test substance.

Data set [1] addresses T2, Orexin/Hypocretin receptor type 1 (Homo sapiens, UniProt O43613).
T2 sequence (O43613 whole entry): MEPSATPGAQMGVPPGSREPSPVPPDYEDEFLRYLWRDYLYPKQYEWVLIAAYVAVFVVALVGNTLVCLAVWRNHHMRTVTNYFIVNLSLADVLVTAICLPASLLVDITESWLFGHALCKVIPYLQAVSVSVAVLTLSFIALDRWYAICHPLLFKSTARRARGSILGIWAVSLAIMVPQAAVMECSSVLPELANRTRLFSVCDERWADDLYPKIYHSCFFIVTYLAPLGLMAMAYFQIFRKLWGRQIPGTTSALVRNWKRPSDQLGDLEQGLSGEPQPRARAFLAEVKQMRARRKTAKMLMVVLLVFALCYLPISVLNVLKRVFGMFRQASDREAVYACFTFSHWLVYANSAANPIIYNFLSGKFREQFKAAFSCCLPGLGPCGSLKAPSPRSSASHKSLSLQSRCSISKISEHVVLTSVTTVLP
Briefly: Displacement of [125I]-orexin-A from human OX1 receptor expressed in CHO cells after 30 mins by liquid scintillation counting analysis. The data set is classed as cell-based. In short, it runs like this:
as §2

Data set [2] can be described thus: Octanol-phosphate buffer partition coefficient, log D of the compound at pH 7.4 by Shake flask method. It counts as physicochemical. The method, boiled down: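 [11C]-labelled compound (about 200 000 cpm) in n-octanol and 0.1 M PBS pH 7.4, vortexed 3 min at rt and centrifuged; weighed aliquots of each phase γ-counted, with the organic layer repartitioned until stable. log D = log(cpm/g octanol ÷ cpm/g PBS); triplicate.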

Data set [3] can be described thus: Ratio of flux ratio in pig LLC cells expressing MDR1 to flux ratio on pig LLC-PK1 cells. The data set is classed as ADME, cell-based, Sus scrofa. The method, boiled down:
as §1

Data set [4] is described as follows: Flux ratio of permeability from apical to basolateral to basolateral to apical side in pig LLC cells expressing MDR1 after 2 hrs. It counts as ADME, cell-based, Sus scrofa. In short, it runs like this: as §1
Data set [5] deals with T3, Orexin receptor type 2 (Rattus norvegicus) (UniProt P56719).
T3 sequence (whole entry): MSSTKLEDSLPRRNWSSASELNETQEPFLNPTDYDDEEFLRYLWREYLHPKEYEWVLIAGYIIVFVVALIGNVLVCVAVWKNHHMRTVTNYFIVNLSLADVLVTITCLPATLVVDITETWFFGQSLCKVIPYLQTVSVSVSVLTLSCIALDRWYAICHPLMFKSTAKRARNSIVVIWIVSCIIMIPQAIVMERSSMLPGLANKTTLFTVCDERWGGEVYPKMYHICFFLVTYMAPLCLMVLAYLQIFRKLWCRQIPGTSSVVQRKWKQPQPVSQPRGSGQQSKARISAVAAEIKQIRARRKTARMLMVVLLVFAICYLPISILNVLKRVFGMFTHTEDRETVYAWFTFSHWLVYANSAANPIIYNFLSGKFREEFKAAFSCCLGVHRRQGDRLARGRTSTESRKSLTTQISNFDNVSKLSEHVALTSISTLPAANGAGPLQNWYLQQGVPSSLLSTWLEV
Description: Binding affinity to OX2 receptor in coronal rat brain neocortex layer 6 at 2.5 nM by autoradiography. The data set is classed as tissue-based. Conditions: tested as the 11C-labelled form. The method, boiled down:
(§3)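 Rat brain sections (20 μm) preincubated 20 min at rt in 25 mM HEPES pH 7.4 with 5 mM MgCl2 and 1 mM CaCl2, then incubated 60 min at rt with 11C radioligand; nonspecific binding with 10 μM unlabeled compound. Sections washed three times in cold water, dried, exposed to imaging plate 1 h alongside calibrated radioactive standards.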

The subject of the next data set is Cerebellum. Briefly: Drug uptake in P-gp-knockout rat cerebellum at 78.7 to 189.8 MBq, iv after 90 mins by PET analysis in presence of 10 mg/kg, po unlabeled compound. As to conditions: in vivo, 1.5 h. Also on record: dose 10 mg/kg, route oral. It counts as ADME, organism-based. In short, it runs like this: (§4)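 Male Mdr1a-knockout rats (410−500 g) under 1.5% isoflurane at 37 °C; [11C] tracer 78.7−189.8 MBq by tail vein. 90 min list-mode microPET scan with filtered back-projection; ROIs drawn on MRI template; decay-corrected %ID/mL, n = 3. Blocking: unlabeled compound 10 mg/kg po in 5% DMSO/10% cremophor in 10 mM HCl, given 1 h before tracer.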

A short description of data set [6]: Drug uptake in P-gp-knockout rat neocortex at 78.7 to 189.8 MBq, iv after 90 mins by PET analysis. The data set is classed as ADME, organism-based. As to conditions: in vivo, 1.5 h. The method, boiled down: as §4
A further data set relates to Hippocampus. Description: Drug uptake in P-gp-knockout rat hippocampus at 78.7 to 189.8 MBq, iv after 90 mins by PET analysis. As to conditions: in vivo, 1.5 h. It counts as ADME, organism-based. In short, it runs like this: as §4
Data set [7] addresses T3, Orexin receptor type 2 (Rattus norvegicus). Briefly: Binding affinity to OX2 receptor in rat brain neocortex layer 6 at 3.6 nM by autoradiography in presence of EMPA. It counts as tissue-based. As to conditions: tested as the 11C-labelled form.
In another data set the test system is Thalamus. Description: Drug uptake in P-gp-knockout rat thalamus at 78.7 to 189.8 MBq, iv after 90 mins by PET analysis. Conditions: in vivo, 1.5 h. The data set is classed as ADME, organism-based. The method, boiled down:
as §4

Data set [8] concerns the target T3, Orexin receptor type 2 (Rattus norvegicus). Briefly: Binding affinity to OX2 receptor in coronal rat neocortex layer 6 at 2 nM by autoradiography. Conditions: tested as the 11C-labelled form. The method, boiled down: as §3
The target in data set [9] is Cannabinoid receptor 1 (Homo sapiens) (UniProt P21554). Description: Antagonist activity at cannabinoid CB1 receptor (unknown origin) expressed in HEK 293 cells coexpressing Gqi5 chimeric G-protein after 1 hr by fluorescence-based analysis. The data set is classed as cell-based. The method, boiled down:
(§5)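 HEK293 cells stably expressing target GPCR with Gqi5 chimeric G-protein, seeded on collagen I plates and cultured overnight; calcium dye loaded 1 h at 37 °C. Compound at final 3, 10, 30 μM preincubated 1 h at rt, then reference agonist added at EC20 or EC80; Ca2+ fluorescence read in real time.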

In data set [10] the target is Melatonin receptor type 1A (Homo sapiens) (UniProt P48039). Briefly: Antagonist activity at melatonin MT1A receptor (unknown origin) expressed in HEK 293 cells coexpressing Gqi5 chimeric G-protein after 1 hr by fluorescence-based analysis. It counts as cell-based. In short, it runs like this: as §5
The target of data set [11] is T3, Orexin receptor type 2 (Rattus norvegicus). Description: Binding affinity to OX2 receptor in coronal rat hypothalamus at 2.5 nM by autoradiography. Conditions: tested as the 11C-labelled form. The method, boiled down:
as §3

The target is the same in data set [12]. Briefly: Binding affinity to OX2 receptor in rat brain neocortex layer 6 at 3.6 nM by autoradiography in presence of suvorexant. The data set is classed as tissue-based. Conditions: tested as the 11C-labelled form.
For data set [13] the target is unchanged. Briefly: Binding affinity to OX2 receptor in coronal rat hypothalamus at 2 nM by autoradiography. As to conditions: tested as the 11C-labelled form. In short, it runs like this:
as §3

[14] abbreviates: HEK293, tested as the 11C-labelled form.

The source made the active and inactive calls. The calls are words filed in the database; no cut-off is given here.

Melatonin receptor type 1A (Homo sapiens), sequence (P48039 whole entry): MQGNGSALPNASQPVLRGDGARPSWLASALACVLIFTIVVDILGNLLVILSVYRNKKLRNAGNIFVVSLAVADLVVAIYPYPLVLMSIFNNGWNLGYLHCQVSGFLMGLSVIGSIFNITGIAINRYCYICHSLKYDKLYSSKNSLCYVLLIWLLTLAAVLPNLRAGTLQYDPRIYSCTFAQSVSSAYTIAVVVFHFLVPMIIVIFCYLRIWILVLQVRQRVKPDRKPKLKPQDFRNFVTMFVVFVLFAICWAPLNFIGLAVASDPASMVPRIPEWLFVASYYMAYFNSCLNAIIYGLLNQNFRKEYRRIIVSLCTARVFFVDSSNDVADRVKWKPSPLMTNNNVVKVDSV
Cannabinoid receptor 1 (Homo sapiens), sequence (P21554 whole entry): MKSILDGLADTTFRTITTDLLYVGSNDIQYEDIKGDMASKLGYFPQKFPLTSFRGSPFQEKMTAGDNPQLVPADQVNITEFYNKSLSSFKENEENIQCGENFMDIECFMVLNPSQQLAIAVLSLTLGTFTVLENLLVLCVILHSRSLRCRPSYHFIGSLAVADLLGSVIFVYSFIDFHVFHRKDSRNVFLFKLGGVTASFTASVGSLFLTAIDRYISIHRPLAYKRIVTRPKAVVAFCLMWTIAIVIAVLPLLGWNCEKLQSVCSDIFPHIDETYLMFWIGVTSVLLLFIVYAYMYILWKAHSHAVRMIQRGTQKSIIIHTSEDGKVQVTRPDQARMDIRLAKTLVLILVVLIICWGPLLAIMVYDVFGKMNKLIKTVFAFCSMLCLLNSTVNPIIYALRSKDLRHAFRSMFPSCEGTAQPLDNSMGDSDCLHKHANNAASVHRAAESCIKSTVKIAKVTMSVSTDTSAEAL

Take `COc1ccc([C@]2(COc3cnc(C)nc3C)C[C@H]2C(=O)Nc2ccc(F)cn2)cc1F`: the Ratio in the data set on LLC-PK1 was 0.8; in [3] it was 1.55; in data set [4], 1.24. Further, the Ki at Orexin receptor type 2 was found to be 7 nM; in [1], 30 nM. The same compound returned a pH-dependent lipophilicity (logD) in data set [2] of 3.32.

For `Cc1ncc(OC[C@@]2(c3cccc(F)c3)C[C@H]2C(=O)Nc2ccc(C#N)cn2)c(C)n1`, the Ratio in the data set with LLC-PK1 is reported as 1.09; in data set [3] it was 1.76; in [4] it was 1.92. In addition, the Ki turned out to be 5 nM at Orexin receptor type 2 and 32 nM in data set [1].

Consider `COCc1nc(C)ncc1OC[C@@]1(c2cccc(F)c2)C[C@H]1C(=O)Nc1ccc(F)cn1`, for which the outcome in data set [5], in [8], in [9] (HEK293), in [9] (setting [14]), in data set [10] (HEK293) and in data set [10] (setting [14]) was Active. The result in data set [11] was Active. The Drug uptake entry (in the data set on Cerebellum; in data set [6]; with Hippocampus; in the data set on Thalamus) was “Active” throughout. Moreover, the results for the Ratio (in the data set with LLC-PK1; in [3]; in data set [4]) were 0.84, 3.11 and 2.61, respectively. Also, the Ki (on Orexin receptor type 2; in data set [1]) was 1 nM each time. For the same compound, the outcome in data set [7] and in [12] was inactive. In [2], this compound returned a logD of 2.97.

With `COc1nc(NC(=O)[C@@H]2C[C@@]2(COc2cnc(C)nc2C)c2cccc(F)c2)ccc1F`, the values for the Ratio (with LLC-PK1; in [3]; in data set [4]) were 0.81, 1.21 and 0.98, respectively. Besides, the Ki was determined as 2 nM on Orexin receptor type 2 and 12 nM in [1]. For the same compound, in data set [2], the logD was determined as 3.6.

In the case of `COc1cc(NC(=O)[C@@H]2C[C@@]2(COc2cnc(C)nc2C)c2cccc(F)c2)ncc1F`, the outcome in [5], in [8] and in [13] was Active. The Ratio came out at 1.19 in the data set on LLC-PK1, 2.06 in data set [3] and 2.45 in data set [4]. In addition, the values for the Ki (on Orexin receptor type 2; in data set [1]) were 2 nM and 3 nM, respectively. This compound also had a logD in data set [2] of 2.93.

Regarding `Cc1ncc(OC[C@@]2(c3cccc(F)c3)C[C@H]2C(=O)Nc2cc(O[11CH3])c(F)cn2)c(C)n1`, the Drug uptake entry in the data set on Cerebellum was “Not Active”; in data set [6], “Active”; in the data set on Hippocampus, “Active”; in the data set with Thalamus it was “Active”. The logD in data set [2] is 2.93.

With `COCc1nc(C)ncc1OC[C@@]1(c2ccccc2)C[C@H]1C(=O)Nc1ccc(F)cn1`, the results for the Ratio (with LLC-PK1; in data set [3]; in data set [4]) were 0.97, 2.03 and 1.97, respectively. Further, the values for the Ki (at Orexin receptor type 2; in data set [1]) were 1 nM and 9 nM, respectively.

In turn, `Cc1ncc(OC[C@@]2(c3cccc(F)c3)C[C@H]2C(=O)Nc2ccc(F)c(O[11CH3])n2)c(C)n1` yielded a logD in data set [2] of 3.6.
